Assay results reported in ChEMBL document CHEMBL1817661, “Combining carbochips and mass spectrometry to study the donor specificity for the Neisseria meningitidis β1,3-N-acetylglucosaminyltransferase LgtA” (Bioorg Med Chem Lett, 2011).
One block for each molecule: values may come before it. Activity calls are given as the source filed them. The rule behind the calls is not given here.

How the values were obtained:
[1] = target: T1, Beta 1,3 N-acetylglucosaminyltransferase (Neisseria meningitidis) (UniProt Q8KHG4); test: Ratio of Vmax to Km for Neisseria meningitidis beta1,3-N-acetylglucosaminyltransferase LgtA assessed as enzyme catalyzed glycosylation using lactose as substrate after 2 to 30 mins by SAMDI analysis
T1 sequence (whole entry): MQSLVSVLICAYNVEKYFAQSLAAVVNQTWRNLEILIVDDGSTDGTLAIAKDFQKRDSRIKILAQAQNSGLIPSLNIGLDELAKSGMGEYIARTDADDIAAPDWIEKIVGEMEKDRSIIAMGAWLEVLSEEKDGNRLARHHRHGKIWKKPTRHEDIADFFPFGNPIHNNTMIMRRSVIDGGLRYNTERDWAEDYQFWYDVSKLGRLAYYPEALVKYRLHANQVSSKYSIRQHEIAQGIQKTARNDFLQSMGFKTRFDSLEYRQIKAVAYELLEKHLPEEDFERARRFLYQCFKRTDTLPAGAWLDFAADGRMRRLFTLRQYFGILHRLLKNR
Summary of the method: (§1)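 Solution-phase reactions: LgtA with lactose azide acceptor (10 mM) and UDP-sugar donor at five concentrations (1–10 mM), 30 °C. Sets stopped at 12 time points. Aliquots mixed with copper bromide and DIPEA and immobilized on monolayer islands (20 min). Yield comes from product/substrate SAMDI peak intensities. Initial velocities are slopes of linear fits of yield vs time. Apparent Km and Vmax are taken from a reciprocal plot.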

[2] = target: T1, Beta 1,3 N-acetylglucosaminyltransferase (Neisseria meningitidis); test: Activity of Neisseria meningitidis beta1,3-N-acetylglucosaminyltransferase LgtA assessed as enzyme catalyzed glycosylation using self-assembled monolayers having lactoside as acceptor at 2 mM after 5 to 120 mins by SAMDI MS assay
Summary of the method: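 Gold islands (2 mm) carry a monolayer of lactose (10% density) with tri(ethylene glycol) groups. Each donor analog (2 mM) is mixed with LgtA in assay buffer, applied to an island, and incubated in a humidified chamber at 30 °C. Times were 5, 10, 15, 20, 30, 40, 60 and 120 min. Arrays were rinsed with water and ethanol, matrix was applied, and relative glycosylation product was read by SAMDI MS.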

[3] = substrate: CC(=O)N[C@H]1[C@@H](OP(=O)(O)OP(=O)(O)OC[C@H]2O[C@@H](n3ccc(=O)[nH]c3=O)[C@H](O)[C@@H]2O)O[C@H](CO)C[C@@H]1O; test: (§2) Activity of Neisseria meningitidis beta1,3-N-acetylglucosaminyltransferase LgtA assessed as enzyme catalyzed glycosylation using lactose as substrate after 2 to 30 mins by SAMDI analysis; summary of the method: as §1
[4] = substrate: CC(=O)N[C@H]1[C@@H](OP(=O)(O)OP(=O)(O)OC[C@H]2O[C@@H](n3ccc(=O)[nH]c3=O)[C@H](O)[C@@H]2O)O[C@H](C)[C@@H](O)[C@@H]1O; test: as §2; summary of the method: as §1
[5] = substrate: CCC(=O)N[C@H]1[C@@H](OP(=O)(O)OP(=O)(O)OC[C@H]2O[C@@H](n3ccc(=O)[nH]c3=O)[C@H](O)[C@@H]2O)O[C@H](CO)[C@@H](O)[C@@H]1O; test: as §2; summary of the method: as §1
[6] = substrate: CC(=O)N[C@H]1[C@@H](OP(=O)(O)OP(=O)(O)OC[C@H]2O[C@@H](n3ccc(=O)[nH]c3=O)[C@H](O)[C@@H]2O)O[C@H](C)[C@H](O)[C@@H]1O; test: as §2; summary of the method: as §1

Molecule: CC(=O)N[C@H]1[C@@H](OP(=O)(O)OP(=O)(O)OC[C@H]2O[C@@H](n3ccc(=O)[nH]c3=O)[C@H](O)[C@@H]2O)O[C@H](C)[C@@H](O)[C@@H]1O
- Vmax/Km [1]: 0.259 min⁻¹
- Activity [2]: Active

Molecule: [N-]=[N+]=NCC(=O)N[C@H]1[C@@H](OP(=O)(O)OP(=O)(O)OC[C@H]2O[C@@H](n3ccc(=O)[nH]c3=O)[C@H](O)[C@@H]2O)O[C@H](CO)[C@@H](O)[C@@H]1O
- Activity [2]: inactive

Molecule: CC(=O)N[C@H]1[C@@H](OP(=O)(O)OP(=O)(O)OC[C@H]2O[C@@H](n3ccc(=O)[nH]c3=O)[C@H](O)[C@@H]2O)O[C@H](CO)C[C@@H]1O
- Vmax/Km [1]: 0.029 min⁻¹

B1: Beta 1,3 N-acetylglucosaminyltransferase (Neisseria meningitidis), Q8KHG4 (protein)
chain: MQSLVSVLICAYNVEKYFAQSLAAVVNQTWRNLEILIVDDGSTDGTLAIAKDFQKRDSRIKILAQAQNSGLIPSLNIGLDELAKSGMGEYIARTDADDIAAPDWIEKIVGEMEKDRSIIAMGAWLEVLSEEKDGNRLARHHRHGKIWKKPTRHEDIADFFPFGNPIHNNTMIMRRSVIDGGLRYNTERDWAEDYQFWYDVSKLGRLAYYPEALVKYRLHANQVSSKYSIRQHEIAQGIQKTARNDFLQSMGFKTRFDSLEYRQIKAVAYELLEKHLPEEDFERARRFLYQCFKRTDTLPAGAWLDFAADGRMRRLFTLRQYFGILHRLLKNR
- Km [3]: 3.28 mM
- Vmax [3]: 0.097 mM/min
- Km [4]: 1.32 mM
- Vmax [4]: 0.343 mM/min
- Km [5]: 21.1 mM
- Vmax [5]: 0.11 mM/min
- Km [6]: 3.05 mM
- Vmax [6]: 0.115 mM/min

The remaining lines, values ahead:

- Vmax/Km [1]: 0.038 min⁻¹
Molecule: CC(=O)N[C@H]1[C@@H](OP(=O)(O)OP(=O)(O)OC[C@H]2O[C@@H](n3ccc(=O)[nH]c3=O)[C@H](O)[C@@H]2O)O[C@H](C)[C@H](O)[C@@H]1O

- Vmax/Km [1]: 1.15 min⁻¹
Molecule: CC(=O)N[C@@H]1[C@H](OP(=O)(O)OP(=O)(O)OC[C@H]2O[C@@H](n3ccc(=O)[nH]c3=O)[C@H](O)[C@@H]2O)O[C@@H](CO)[C@H](O)[C@H]1O (stereo in doubt; 1)

- Vmax/Km [1]: 0.005 min⁻¹
Molecule: CCC(=O)N[C@H]1[C@@H](OP(=O)(O)OP(=O)(O)OC[C@H]2O[C@@H](n3ccc(=O)[nH]c3=O)[C@H](O)[C@@H]2O)O[C@H](CO)[C@@H](O)[C@@H]1O

- Vmax/Km [1]: 0.065 min⁻¹
Molecule: CC(=O)N[C@@H]1[C@H](OP(=O)(O)OP(=O)(O)OC[C@H]2O[C@@H](n3ccc(=O)[nH]c3=O)[C@H](O)[C@@H]2O)O[C@@H](CO)[C@H](O)[C@H]1O (stereo in doubt; 8)
